The results in this text go back to ChEMBL document CHEMBL1240452, “Synthesis and toxicity towards normal and cancer cell lines of benzimidazolequinones containing fused aromatic rings and 2-aromatic ring substituents” (Eur J Med Chem, 2010).

Holding throughout (type): functional, cell-based
A short description of test [1]: Cytotoxicity against human GM00637 cells after 72 hrs by MTT assay. Conditions: GM00637, 72 h. A digest of the protocol: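 Normal human skin fibroblasts GM00637, seeded at 10,000 cells/well and exposed aerobically for 72 h at 37 °C. MTT added for a final 3 h; formazan crystals dissolved in DMSO; absorbance 550 nm with 690 nm reference. Viability relative to DMSO-only control, from at least three independent experiments; IC50 estimated by nonlinear regression of dose-response data.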
A general note: Formazan colour is commonly taken as a measure of viable cells.

The next test concerns HeLa. Description: Cytotoxicity against human HeLa cells after 72 hrs by MTT assay. A digest of the protocol:
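HeLa (CCL-2) cervical cancer cells, maintained in DMEM with 10% heat-inactivated FBS, penicillin-streptomycin, 2 mM L-glutamine and non-essential amino acids, plated at 1000 cells/well. Aerobic 72 h exposure at 37 °C, then 3 h MTT; formazan taken up in DMSO, read at 550/690 nm. Viability as % DMSO-only value, ≥3 independent experiments; IC50 by nonlinear regression.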

For the next test, the system named is DU-145. Description: Cytotoxicity against human DU145 cells after 72 hrs by MTT assay. As to conditions: DU-145, 72 h. In a few lines:
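DU145 prostate cancer cells, grown in RPMI-1640 with 10% heat-inactivated FBS, penicillin-streptomycin and 2 mM L-glutamine, seeded at 2000 cells/well. Treated aerobically for 72 h at 37 °C, then incubated 3 h with MTT. Formazan dissolved in DMSO; A550 read against 690 nm reference. Viability as % of DMSO-only wells, mean of ≥3 independent experiments; IC50 from nonlinear regression of dose-response curves.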

A word on the IC50: it is the concentration that gives 50% inhibition. Low values mean inhibition by little substance, high ones a need for much substance. For `CC1Cn2c(nc3c2C(=O)C=CC3=O)-c2ccc3ccccc3c21` (stereo not drawn), the concentration for half-maximal inhibition (IC50) in test [1] is 2440 nM; in the test with HeLa, 1170 nM; with DU-145, 780 nM.

In the case of `CCn1c(-c2ccc3ccccc3c2)nc2c1C(=O)C=CC2=O`, the IC50 turned out to be 40 nM in test [1], 70 nM with HeLa and 60 nM with DU-145.

Take `CC1Cn2c(nc3c2C(=O)C=CC3=O)-c2cccnc21` (stereo not drawn): the half-inhibitory concentration (IC50) was found to be 740 nM in test [1], 1510 nM in the test with HeLa and 700 nM in the test with DU-145.

Regarding `CC1Cn2c(nc3ccccc32)-c2ccc3ccccc3c21` (stereo not drawn), the IC50 (in test [1]; with HeLa) was greater than 10000 nM in each case.

Turning to `CCn1c(-c2ccccc2)nc2c1C(=O)C=CC2=O`, the IC50 in test [1] turned out to be 150 nM; in the test with HeLa, 180 nM; with DU-145, 70 nM.

On to `CCn1c(-c2cccnc2)nc2c1C(=O)C=CC2=O`, for which the half-inhibitory concentration (IC50) in test [1] was determined as 480 nM; in the test on HeLa, 1500 nM; with DU-145 it was 1270 nM.

Turning to `CO[C@@]12[C@H](COC(N)=O)C3=C(C(=O)C(C)=C(N)C3=O)N1C[C@@H]1N[C@@H]12` [MITOMYCIN], the IC50 in test [1] was found to be 460 nM; with HeLa, 270 nM; in the test with DU-145, 170 nM.

In the case of `CC1Cn2c(nc3c2C(=O)C=CC3=O)-c2ccccc21` (stereo not drawn), the figures for the IC50 (in test [1]; with HeLa; in the test with DU-145) were 1650 nM, 1490 nM and 1090 nM, respectively.
